Assay results pooled from the literature.
Compare with care: the assays were run in different laboratories.
Target: G protein-coupled receptor kinase 6 (GRK6, Homo sapiens, UniProt P43250)

Structure (SMILES)	read-out	mode	method	concentration	endpoint	result
CC(C)(C)c1nc(-c2cccc(NS(=O)(=O)c3c(F)cccc3F)c2F)c(-c2ccnc(N)n2)s1	enzyme activity	inhibitor	radiometric	1 µM	remaining activity	79%
Cc1ccc(Nc2nccc(N(C)c3ccc4c(C)n(C)nc4c3)n2)cc1S(N)(=O)=O	enzyme activity	inhibitor	–	0.3 µM	inhibition	11%
O=C(Nc1cnn(-c2csc(C(=O)NC3COC3)c2)c1)Nc1ccccc1Cl	enzyme activity	inhibitor	–	5 µM	remaining activity	97.9%
Cc1cc(NC(=O)c2cccc3cc(-c4cccc5[nH]nc(N)c45)ccc23)ccc1F	enzyme activity	inhibitor	–	0.1 µM	activity vs control	93%
N#CCCc1ccc2c(c1)-c1[nH]c3ccc([N+](=O)[O-])cc3c1CC(=O)N2	cell-free assay	–	–	0.5 µM	remaining signal	91.5%
CC(C)(O)[C@H]1CC[C@H](Nc2ccc3ncc(-c4cccc(C(F)(F)F)c4)n3n2)CC1	enzyme activity	inhibitor	–	1 µM	remaining activity	90.6%
Cc1cnc(NC2CCOCC2)nc1-n1cnc(C(=O)NC(CN)c2cc(F)cc(Cl)c2)c1 (stereo not shown)	enzyme activity	inhibitor	radiometric	1 µM	remaining activity	81%
COc1cc(Cl)c(C(=O)N[C@@H](CN[C@H]2CC[C@@H](N)CC2)Cc2ccc(C#N)cc2)cc1-c1ccc(CN[C@H](C)c2ccc(C)cc2)o1	enzyme activity	inhibitor	–	1 µM	remaining activity	100%
CNC(=O)c1cc(Oc2ccc(NC(=O)Nc3ccc(Cl)c(C(F)(F)F)c3)cc2)ccn1	enzyme activity	inhibitor	–	10 µM	inhibition	1%
COc1cc2ncnc(Nc3ccc(Oc4ccccc4)c(C)c3C)c2cc1OC	enzyme activity	inhibitor	–	1 µM	inhibition	-2%
Cc1ccc(C(=O)NCc2ccsc2)cc1C#Cc1cn(C(C)C)c2ncnc(N)c12	enzyme activity	inhibitor	–	1 µM	activity vs control	109%
CCN(CC)CCNC(=O)c1c(C)[nH]c(/C=C2\C(=O)Nc3ccc(F)cc32)c1C	enzyme activity	inhibitor	–	0.3 µM	inhibition	31%
O=C1Nc2ccc(Cl)cc2C1=Cc1cc(Cl)c(O)c(Cl)c1	cell-free assay	–	–	0.5 µM	remaining signal	89.6%
